Results from different studies.
Target: Cyclin-dependent kinase 2 (CDK2, Homo sapiens, UniProt P24941)
Technique: competition with immobilised ligand

Structure (SMILES) | assay | conditions | remaining binding [%]
COc1ccc2c(c1)O[C@H](c1ccc(OC)c(OC)c1)C[C@@H]2NC(=O)C1(c2ccc3c(c2)OC(F)(F)O3)CC1 | cell-free assay | 1 µM | 100
O=C(NCCCN1CCOCC1)c1ccc(Nc2ncc(Cl)c(-c3ccc(Cl)s3)n2)cc1 | binding | 1 µM | 62
COc1cnc(Nc2cccc(S(N)(=O)=O)c2)nc1N1CCN(c2ccccc2)CC1 | binding | 1 µM | 98
C[C@H](c1ccc(F)cc1)N(Cc1cccc(C(=O)O)c1)C(=O)c1cnc2ccccc2c1 | cell-free assay | 1 µM | 100
O=C(NCC1CCOCC1)c1n[nH]cc1NC(=O)c1c(F)cccc1F | binding | 1 µM | 49
CO[C@H]1CC[C@H](CNc2ccc(S(=O)(=O)NC(=O)c3ccc(N4CCN(CC5=C(c6ccc(Cl)cc6)CC(C)(C)CC5)CC4)cc3Oc3cnc4[nH]ccc4c3)cc2[N+](=O)[O-])CC1 | cell-free assay | 1 µM | 100
COc1cnc(Nc2cccc(S(N)(=O)=O)c2)nc1N1CCN(c2ccccc2)C(=O)C1 | binding | 1 µM | 97
O=C(NCCCN1CCOCC1)c1ccc(Nc2nccc(-c3cc4ccccc4s3)n2)cc1 | binding | 1 µM | 66
C[C@@H]1CN(c2ccc3ncc(-c4ccc5[nH]nc(C6CC6)c5c4)n3n2)C[C@H](C)O1 | binding | 50 nM | 100
COc1ncc2cc3ccccc3nc2c1C#N | cell-free assay | 5 µM | 100
O=S(=O)(NC1CCC(c2cc(F)ccc2F)(S(=O)(=O)c2ccc(Cl)cc2)CC1)C(F)(F)F (stereo not shown) | cell-free assay | 1 µM | 100
CC(C)(C)c1ccc(-c2nc(CBr)nn2-c2cccc(O)c2)cc1 | cell-free assay | 10 µM | 90
F[C@@H]1CCN(c2nccc(-c3cnn4ncccc34)n2)C1 | binding | 1 µM | 100
Nc1cnc(N2CCc3cc(S(=O)(=O)Nc4c(F)cc(Cl)cc4F)cc(N4CCCC4=O)c32)nc1 | cell-free assay | 1 µM | 100
CCN1CCN(Cc2ccc(C(=O)Nc3ccc(C)c(Oc4ccc5c(c4)CC(=O)N5)c3)cc2C(F)(F)F)CC1 | binding | 1 µM | 82
Cc1cnc(Nc2ccc(C(=O)N3CCC(N4CCCC4)CC3)cc2)nc1-c1cc2ccccc2s1 | binding | 1 µM | 35
